From ChEMBL document CHEMBL3045256, “Design, synthesis, structure, and acaricidal/insecticidal activity of novel spirocyclic tetronic acid derivatives containing an oxalyl moiety” (2011)

Tests used:
Format in all cases: functional
Tetranychus cinnabarinus [1] = assay: Acaricidal activity against larvae of Tetranychus cinnabarinus (carmine spider mite) in sieva bean leaves assessed as mortality at 5 mg/kg at 25 +/-1 degC treated for 3 secs measured after 4 days; conditions: 96 h
Ostrinia nubilalis = assay: Stomach toxicity against third-instar larval stage of Ostrinia nubilalis (European corn borer) in corn leaves assessed as mortality at 600 mg/kg at 25 +/-1 degC treated for 3-5 secs before larval infestation after 4 days by leaf-dip method; conditions: 96 h
Procedure, shortened: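 Corn leaf disks (about 5 cm) were dipped for 3–5 s and air-dried. Each disk was placed in a 7 cm glass vessel with 10 third-instar corn borer larvae. Percentage mortality was scored 4 days after treatment. Controls were acetone-treated leaves. Run at 25 ± 1 °C.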

Mythimna separata [2] = assay: Stomach toxicity against fourth-instar larval stage of Mythimna separata (Oriental armyworm) in compound-pretreated corn leaves assessed as mortality at 600 mg/kg at 25 +/-1 degC after 4 days
Procedure, shortened: (§1)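 Foliar application to oriental armyworm. Single corn leaves were laid on moistened filter paper in Petri dishes. Bioassays were run at 25 ± 1 °C.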

Tetranychus cinnabarinus [3] = assay: Acaricidal activity against larvae of Tetranychus cinnabarinus (carmine spider mite) in sieva bean leaves assessed as mortality at 10 mg/kg at 25 +/-1 degC treated for 3 secs measured after 4 days; conditions: 96 h
Tetranychus cinnabarinus [4] = assay: Acaricidal activity against eggs of Tetranychus cinnabarinus (carmine spider mite) in sieva bean leaves assessed as mortality at 5 mg/kg at 25 +/-1 degC treated for 3 secs measured after 4 days; conditions: 96 h
Helicoverpa armigera = assay: Stomach toxicity against third-instar larval stage of Helicoverpa armigerain compound-pretreated corn leaves assessed as mortality at 600 mg/kg at 25 +/-1 degC after 4 days by leaf-dip method
Procedure, shortened: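 Leaf-dip assay on cotton bollworm. Corn leaves were dipped in test solution and air-dried. The treated pieces were placed individually into 24-hole boxes. Run at 25 ± 1 °C.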

Tetranychus cinnabarinus [5] = assay: Acaricidal activity against eggs of Tetranychus cinnabarinus (carmine spider mite) in sieva bean leaves assessed as mortality at 0.5 mg/kg at 25 +/-1 degC treated for 3 secs measured after 4 days; conditions: 96 h
Tetranychus cinnabarinus [6] = assay: Acaricidal activity against larvae of Tetranychus cinnabarinus (carmine spider mite) in sieva bean leaves assessed as mortality at 2.5 mg/kg at 25 +/-1 degC treated for 3 secs measured after 4 days; conditions: 96 h
Plutella xylostella = assay: Stomach toxicity against third-instar larval stage of Plutella xylostella (diamondback moth) in cabbage leaves assessed as mortality at 200 mg/kg at 25 +/-1 degC treated for 3 secs before larval infestation after 4 days by leaf-dip method; conditions: 96 h
Procedure, shortened: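 Cabbage leaf disks (6 cm × 2 cm) were dipped in test solution for 3 s and air-dried. Each disk was placed in a glass tube and given seven third-instar diamondback moth larvae. Percentage mortality was scored after 4 days. Controls were water and dimethylformamide. Each treatment was done three times at 25 ± 1 °C.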

Tetranychus cinnabarinus [7] = assay: Acaricidal activity against larvae of Tetranychus cinnabarinus (carmine spider mite) in sieva bean leaves assessed as mortality at 1 mg/kg at 25 +/-1 degC treated for 3 secs measured after 4 days; conditions: 96 h
Mythimna separata [8] = assay: Stomach toxicity against fourth-instar larval stage of Mythimna separata (Oriental armyworm) in compound-pretreated corn leaves assessed as mortality at 100 mg/kg at 25 +/-1 degC after 4 days; procedure, shortened: as §1
Mythimna separata [9] = assay: Stomach toxicity against fourth-instar larval stage of Mythimna separata (Oriental armyworm) in compound-pretreated corn leaves assessed as mortality at 50 mg/kg at 25 +/-1 degC after 4 days; procedure, shortened: as §1
Tetranychus cinnabarinus [10] = assay: Acaricidal activity against larvae of Tetranychus cinnabarinus (carmine spider mite) in sieva bean leaves assessed as mortality at 0.5 mg/kg at 25 +/-1 degC treated for 3 secs measured after 4 days; conditions: 96 h
Tetranychus cinnabarinus [11] = assay: Acaricidal activity against eggs of Tetranychus cinnabarinus (carmine spider mite) in sieva bean leaves assessed as mortality at 2.5 mg/kg at 25 +/-1 degC treated for 3 secs measured after 4 days; conditions: 96 h
Tetranychus cinnabarinus [12] = assay: Acaricidal activity against eggs of Tetranychus cinnabarinus (carmine spider mite) in sieva bean leaves assessed as mortality at 1 mg/kg at 25 +/-1 degC treated for 3 secs measured after 4 days; conditions: 96 h
Tetranychus cinnabarinus [13] = assay: Acaricidal activity against eggs of Tetranychus cinnabarinus (carmine spider mite) in sieva bean leaves assessed as mortality at 0.25 mg/kg at 25 +/-1 degC treated for 3 secs measured after 4 days; conditions: 96 h
Tetranychus cinnabarinus [14] = assay: Acaricidal activity against eggs of Tetranychus cinnabarinus (carmine spider mite) in sieva bean leaves assessed as mortality at 25 +/-1 degC treated for 3 secs measured after 4 days
Tetranychus cinnabarinus [15] = assay: Acaricidal activity against eggs of Tetranychus cinnabarinus (carmine spider mite) in sieva bean leaves assessed as mortality at 0.05 mg/kg at 25 +/-1 degC treated for 3 secs measured after 4 days; conditions: 96 h
Tetranychus cinnabarinus [16] = assay: Acaricidal activity against eggs of Tetranychus cinnabarinus (carmine spider mite) in sieva bean leaves assessed as mortality at 0.1 mg/kg at 25 +/-1 degC treated for 3 secs measured after 4 days; conditions: 96 h
Tetranychus cinnabarinus [17] = assay: Toxicity ratio of spiromesifen LC50 to compound LC50 for eggs of Tetranychus cinnabarinus (carmine spider mite) treated for 3 secs measured after 4 days
Tetranychus cinnabarinus [18] = assay: Ratio of mortality against eggs of Tetranychus cinnabarinus (carmine spider mite) to mortality against larvae of carmine spider mite

| SMILES | mortality at 5 mg/kg (Tetranychus cinnabarinus [1]) | mortality at 600 mg/kg (Ostrinia nubilalis) | mortality at 600 mg/kg (Mythimna separata [2]) | mortality at 10 mg/kg (Tetranychus cinnabarinus [3]) | mortality at 5 mg/kg (Tetranychus cinnabarinus [4]) | mortality at 600 mg/kg (Helicoverpa armigera) | mortality at 0.5 mg/kg (Tetranychus cinnabarinus [5]) | mortality at 2.5 mg/kg (Tetranychus cinnabarinus [6]) | mortality at 1 mg/kg (Tetranychus cinnabarinus [7]) | mortality at 0.5 mg/kg (Tetranychus cinnabarinus [10]) | mortality at 2.5 mg/kg (Tetranychus cinnabarinus [11]) | mortality at 1 mg/kg (Tetranychus cinnabarinus [12]) | mortality at 0.25 mg/kg (Tetranychus cinnabarinus [13]) | also measured |
| --- | --- | --- | --- | --- | --- | --- | --- | --- | --- | --- | --- | --- | --- | --- |
| C#CCOC(=O)C(=O)OC1=C(c2c(C)cc(C)cc2C)C(=O)OC12CCCC2 | 0% | 70% | 50% | 30% | 30% | 20% | – | – | – | – | – | – | – | – |
| Cc1cc(C)c(C2=C(OC(=O)C(=O)Oc3ccccc3)C3(CCCC3)OC2=O)c(C)c1 | 90% | 60% | – | 100% | 100% | 20% | 50% | 80% | 50% | 20% | 100% | 70% | – | mortality at 200 mg/kg (Plutella xylostella): 60%; mortality at 100 mg/kg (Mythimna separata [8]): 100%; mortality at 50 mg/kg (Mythimna separata [9]): 0% |
| Cc1cc(C)c(C2=C(OC(=O)C(=O)Oc3ccc(Cl)cc3)C3(CCCC3)OC2=O)c(C)c1 | 90% | 50% | 70% | 100% | 100% | 30% | 80% | 70% | 60% | 0% | 100% | 90% | 60% | – |
| Cc1cc(C)c(C2=C(OC(=O)C(=O)Oc3ccc(C(C)(C)C)cc3)C3(CCCC3)OC2=O)c(C)c1 | 90% | 10% | 80% | 100% | 90% | 10% | – | 90% | 60% | 40% | 70% | 50% | – | – |
| CCN(CC)C(=O)C(=O)OC1=C(c2c(C)cc(C)cc2C)C(=O)OC12CCCC2 | 100% | 30% | – | 100% | 100% | 20% | 0% | 90% | 70% | – | 100% | 60% | – | mortality at 200 mg/kg (Plutella xylostella): 85%; mortality at 100 mg/kg (Mythimna separata [8]): 100%; mortality at 50 mg/kg (Mythimna separata [9]): 40% |
| Cc1cc(C)c(C2=C(OC(=O)C(=O)N(C(C)C)C(C)C)C3(CCCC3)OC2=O)c(C)c1 | 80% | 80% | 50% | 100% | 100% | 40% | 100% | 40% | – | – | 100% | 100% | 80% | LC50 (Tetranychus cinnabarinus [14]): 0.1147 mg/kg; mortality at 0.05 mg/kg (Tetranychus cinnabarinus [15]): 10%; mortality at 0.1 mg/kg (Tetranychus cinnabarinus [16]): 40%; RatioLC50 (Tetranychus cinnabarinus [17]): 1.4; Ratio (Tetranychus cinnabarinus [18]): 25 |
| Cc1cc(C)c(C2=C(OC(=O)C(=O)N3CCCCC3)C3(CCCC3)OC2=O)c(C)c1 | 90% | 40% | 40% | 100% | 100% | 30% | 100% | 70% | – | – | 100% | 100% | 100% | LC50 (Tetranychus cinnabarinus [14]): 0.0675 mg/kg; mortality at 0.05 mg/kg (Tetranychus cinnabarinus [15]): 30%; mortality at 0.1 mg/kg (Tetranychus cinnabarinus [16]): 60%; RatioLC50 (Tetranychus cinnabarinus [17]): 2.3; Ratio (Tetranychus cinnabarinus [18]): 25 |
